SENP8 block-1 – inhibitors of human SENP8 protease; AID 2540; Q96LD8; inhibition, % at 10 µM; 330,000 tested, 1.2% active; purified SENP8, Z-RLRGG-aminoluciferin cleavage, luminescence; in the data active = inhibition above about 50%
Platelet DG rel – platelet dense granule release activity; inhibition, %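 (compounds screened at 7.5 µM in platelet-rich plasma)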; 300,000 tested, 0.22% active; human platelet-rich plasma, SFLLRN dense granule ATP release, luminescence;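 active = mean replicate score, as percent of positive control, at or above 50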
SENP6 block – blocks the human protease SENP6; Q9GZR1; Recombinant SENP6 catalytic domain, aminoluciferin luminescence; inhibition, % at 10 µM; 330,000 tested, 1.8% active; AID 2599;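 active = inhibition above about 50% at the single tested dose, limit read from the data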;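 note: plate controls were DMSO wells with enzyme for no effect and DMSO wells lacking enzyme for full effect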
Target sequence (Q9GZR1 628-1112 limits assumed): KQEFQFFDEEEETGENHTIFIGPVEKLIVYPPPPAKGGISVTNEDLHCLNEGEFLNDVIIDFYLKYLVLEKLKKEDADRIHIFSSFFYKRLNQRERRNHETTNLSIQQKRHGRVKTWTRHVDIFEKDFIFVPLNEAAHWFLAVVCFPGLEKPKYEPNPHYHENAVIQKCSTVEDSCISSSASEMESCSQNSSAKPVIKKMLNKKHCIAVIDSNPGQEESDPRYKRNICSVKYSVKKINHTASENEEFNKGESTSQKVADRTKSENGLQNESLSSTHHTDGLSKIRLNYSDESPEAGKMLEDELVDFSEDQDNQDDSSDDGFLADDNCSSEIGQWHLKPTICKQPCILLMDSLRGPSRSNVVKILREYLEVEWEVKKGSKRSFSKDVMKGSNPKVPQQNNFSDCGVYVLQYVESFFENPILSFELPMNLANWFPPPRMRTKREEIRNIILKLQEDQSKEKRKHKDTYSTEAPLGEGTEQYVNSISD
SENP1 inh – inhibitors of human SENP1 SUMO protease catalytic domain. Q9P0U3. recombinant SENP1 catalytic domain, CyPet-SUMO1-YPet FRET cleavage. inhibition, % at 10 µM. 360,000 tested, 0.21% active;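 active = inhibition at least 30% at 10 µM, raw YFP signal under a set limit, fluorescence ratio 0.5 to 1.5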;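 note: 0% = enzyme with DMSO and 100% = no enzyme wells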
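Assay system – human recombinant His6-tagged SENP1 catalytic domain enzyme · Input – SENP1 enzyme, 20 pM final · Buffer or medium – Tris pH 8 buffer plus EDTA, NaCl, BME, BSA, NP40, catalase · Schedule – 50 min reaction at room temperature · Technique – FRET read of cyan and yellow fluorescence · Control set – no-enzyme wells low, DMSO-plus-enzyme wells high control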
SENP8 block-2 – inhibitors of human SENP8 protease; Q96LD8; 360,000 tested, 0.64% active; inhibition, % at 20 µM; recombinant SENP8, Nedd8 substrate fluorescence; in the data active = inhibition mostly above about 40%, no sharp cut-off; inactive = mostly below about 27%
SENP7 inh – SENP7 protease inhibition | Q9BQF6 | recombinant SENP7, Z-RLRGG-aminoluciferin luminescence, 40 min | inhibition, % at 5 µM | 330,000 tested, 1.5% active | AID 434973;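 active = inhibition above about 50% at the single test dose, limit read from the data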;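 note: plate controls were DMSO with enzyme for no effect and no enzyme buffer wells for full effect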
* hit, by the source's call; i = inactive; . = no result shown. Sampled rows, rich in hits. Any-hit rate of the full collection: about 2.6%.

SMILES | SENP8 block-1 | Platelet DG rel | SENP6 block | SENP1 inh | SENP8 block-2 | SENP7 inh
CN(C)CCN1C(=O)c2cccc3cc([N+](=O)[O-])cc(c23)C1=O | . | . | . | 60* | 29 | .
COc1ccc(S(=O)(=O)NC(=O)C2(C)CCN2C(=O)Cc2ccccc2Cl)cc1 (stereo unspecified) | . | . | . | 3 | 9 | .
CN(C)c1ccc(/C=C/c2ccc3ccccc3n2)cc1 | . | 97* | . | -26 | -290 | .
CCCC(=O)Nc1nnc(SCC(=O)NC2CC2)s1 | 0 | 10 | 2 | -1 | 6 | 1
CC(=O)c1ccc(NC(=O)c2ccc(N3CCCC3=O)cc2)cc1 | 0 | . | -21 | -2 | 2 | -8
O=C(Nc1nc2ccc(S(=O)(=O)N3CCCC3)cc2s1)c1cccs1 | -7 | 3 | 26 | 2 | -301 | 1
Cc1ccc(/C=C2\SC(=S)N(C3CCS(=O)(=O)C3)C2=O)o1 (stereo unspecified) | -6 | 7 | 23 | -60 | 56* | 11
Cc1ccc(NC(=O)CCCNC(=O)c2ccc(Cl)cc2)nc1 | 0 | 9 | 0 | 1 | -5 | 2
CC(C)N1CCC1(C)C(=O)Nc1ccc(-n2cccc2)cc1 (stereo unspecified) | . | . | . | -2 | 25 | .
COc1cccc2sc3cc(NCc4ccc(C)o4)ccc3c(=O)c12 | 42 | . | 30 | -66 | -466 | 58*
[O-][N+]1=c2ccc(Nc3ccccc3)cc2=NC12CCCCC2 | . | -2 | . | 11 | 86* | .
CCCOc1ccc(/C=C2\SC(=S)N(CC3CCCO3)C2=O)cc1 (stereo unspecified) | -19 | 6 | -4 | -8 | 49* | -5
CCCN1C(=O)/C(=C\C=C2/C=CN(CC)c3ccccc32)SC1=S | -4 | 5 | 22 | -46 | 55* | 1
COc1ccccc1C1N=C(c2ccccc2C)NO1 (stereo unspecified) | 75* | 2 | 83* | 2 | 25 | 78*
O=C(O)c1cccnc1C(=O)O | 2 | . | 2 | 5 | 41* | 1
Cc1cc(N=Nc2ccc(C)c(N=Nc3cc(C)c(N)cc3N)c2)c(N)cc1N | 53* | 41 | 52* | 16 | 31 | 6
NC(=O)C(C1=CCCCC1)c1ccccc1 (stereo unspecified) | . | . | . | 0 | 8 | .
Cc1cc(/C=N/Nc2nc(N)ncc2[N+](=O)[O-])c(C)n1-c1ccccc1F | 95* | 28 | 102* | . | . | 95*
COc1ccccc1OCCSc1nc2ccccc2n1CC(N)=O | -4 | -2 | 1 | -1 | 11 | 1
Cc1cc(O)c(CN(C)C)c2c1C(=O)/C(=C/c1ccco1)O2 | -1 | -2 | -26 | -21 | -137 | -5
CC[C@H](C)C(C(=O)N1CCN(C(=O)OC(C)(C)C)CC1)n1cc(C(CC(C)C)NC(=O)OC(C)(C)C)nn1 (stereo partly specified) | -8 | -3 | -1 | 3 | 2 | -6
COC(=O)C1(C(F)(F)F)N=C2Sc3ccccc3N2C(N2CCOCC2)=N1 (stereo unspecified) | 7 | 105* | -6 | 2 | 6 | 1
CCN(c1ccccc1)S(=O)(=O)c1ccc(Cl)c(NC(=O)COC(=O)c2cc(O)c3ccccc3c2O)c1 | 32 | 9 | 62* | . | . | 12
Cc1ccc(-c2nnc(-c3ccc4ccccc4c3)o2)cc1 | . | . | . | 1 | -367 | .
CSCCC(NS(=O)(=O)c1ccc(C)cc1)C(=O)NC1CCCCCC1 (stereo unspecified) | 0 | 18 | -12 | 1 | 3 | 6
SMILES | SENP8 block-1 | Platelet DG rel | SENP6 block | SENP1 inh | SENP8 block-2 | SENP7 inh
CC(C)(O)CN(C(=O)c1ccc([N+](=O)[O-])cc1)C1CCCC1 | . | . | . | 1 | 4 | .
COC[C@H](NS(=O)(=O)c1ccc(Br)cc1F)[C@@H](O)c1ccccc1 | . | . | . | 1 | 13 | .
COc1ccc(S(=O)(=O)N2CCOC2CNC(=O)C(=O)NCc2ccc3c(c2)OCO3)cc1C (stereo unspecified) | . | . | . | 0 | 10 | .
O=S(=O)(Nc1ccc(-c2ccc3nncn3n2)cc1)c1ccccc1Cl | -6 | 61* | 3 | 9 | -200 | 4
COCCn1c(N)c(C(=O)NCC2CCCO2)c2nc3ccccc3nc21 (stereo unspecified) | 86* | 0 | 84* | -17 | i | 63*
N/C(=N\OC(=O)c1ccc(Cl)cc1Cl)c1cccnc1 | 61* | 9 | 42 | 1 | 6 | 72*
CNC(=O)CSc1nc2ccccc2c(=O)n1CCc1ccccc1 | 4 | 4 | 2 | 0 | 7 | -4

Compound activity: PubChem, several laboratories
